Experimental findings from ChEMBL document CHEMBL1641492, “Design, synthesis and biological evaluation of novel L-lysine ureido derivatives as aminopeptidase N inhibitors” (Bioorg Med Chem, 2011) are described below.

SMILES strings stand for the structures.

For orientation: IC50 means the concentration that gives 50% inhibition.

System in the first test: not listed separately
Nature of the test: Antiproliferative activity against human ES2 cells after 48 hrs by MTT assay. The class given is functional, cell-based. Particulars: ES-2, 48 h. In a few lines: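 ES-2 human cells seeded at 5000 per well, adhered 10 h, then exposed to 2500, 500, 100, 20 and 4 µg/mL compound for 48 h. MTT 0.5% solution added, 4 h further incubation, formazan dissolved in DMSO, absorbance at 570 nm. Three independent experiments, mean with SE.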
(In general: Tetrazolium dyes change colour on reduction, which living cells bring about.)
In turn, `O=C(N[C@@H](CCCCNC(=O)OCc1ccccc1)C(=O)NO)N[C@@H](Cc1ccccc1)C(=O)NO` yielded an IC50 of 395 µM.

In turn, `CSCC[C@H](NC(=O)N[C@@H](CCCCNC(=O)OCc1ccccc1)C(=O)NO)C(=O)NO` showed an IC50 of 356 µM.

`C[C@H](NC(=O)N[C@@H](CCCCNC(=O)OCc1ccccc1)C(=O)NO)C(=O)NO` came in with an IC50 of 415 µM.

Compound `CC(C)C[C@H](NC(=O)N[C@@H](CCCCNC(=O)OCc1ccccc1)C(=O)NO)C(=O)NO` gave a half-maximal inhibitory concentration (IC50) of 291 µM.

For the compound `CC(C)C[C@H](NC(=O)[C@@H](O)[C@H](N)Cc1ccccc1)C(=O)O` [UBENIMEX], inhibition was half-maximal at 332 µM (IC50).

The target of a further test is T1, Aminopeptidase N (Sus scrofa, UniProt P15145).
T1 sequence (P15145 whole entry): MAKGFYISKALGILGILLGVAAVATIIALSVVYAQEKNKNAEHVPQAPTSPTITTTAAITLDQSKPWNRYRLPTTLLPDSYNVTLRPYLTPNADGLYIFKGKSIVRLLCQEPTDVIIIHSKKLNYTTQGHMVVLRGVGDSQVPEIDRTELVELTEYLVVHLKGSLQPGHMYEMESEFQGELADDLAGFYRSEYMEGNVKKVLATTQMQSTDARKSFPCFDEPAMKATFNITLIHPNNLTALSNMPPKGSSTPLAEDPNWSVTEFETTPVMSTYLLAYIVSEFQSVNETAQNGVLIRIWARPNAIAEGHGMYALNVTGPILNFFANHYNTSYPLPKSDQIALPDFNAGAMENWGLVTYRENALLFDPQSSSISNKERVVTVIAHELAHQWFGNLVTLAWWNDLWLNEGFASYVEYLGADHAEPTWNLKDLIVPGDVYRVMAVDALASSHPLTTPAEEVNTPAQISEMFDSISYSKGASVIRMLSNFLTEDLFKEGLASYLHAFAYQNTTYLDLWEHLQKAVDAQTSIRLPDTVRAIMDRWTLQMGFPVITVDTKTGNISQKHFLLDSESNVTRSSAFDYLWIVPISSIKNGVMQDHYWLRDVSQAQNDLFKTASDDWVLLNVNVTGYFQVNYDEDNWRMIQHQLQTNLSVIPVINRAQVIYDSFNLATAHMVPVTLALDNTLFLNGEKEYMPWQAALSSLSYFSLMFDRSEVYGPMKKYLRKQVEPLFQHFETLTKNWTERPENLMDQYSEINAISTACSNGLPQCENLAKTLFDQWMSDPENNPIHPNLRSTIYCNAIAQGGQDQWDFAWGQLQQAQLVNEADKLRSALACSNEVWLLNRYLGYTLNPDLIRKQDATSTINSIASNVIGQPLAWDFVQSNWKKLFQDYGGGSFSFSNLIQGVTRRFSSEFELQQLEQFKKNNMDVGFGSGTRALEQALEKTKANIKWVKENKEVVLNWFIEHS
Nature of the test: Inhibition of porcine kidney microsomal APN after 10 mins at room temperature by spectrophotometry.
Conditions: not given
In a few lines: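 Porcine kidney microsomal aminopeptidase (lyophilized, 15–25 units/mg protein), 6 µg/mL final, preincubated with inhibitor 10 min at room temperature. Substrate L-Leu-p-nitroanilide, 50 mM PBS pH 7.2, 37 °C. Inhibitor solutions in assay buffer adjusted to pH 7.5. IC50 as mean ± SD of three independent assays.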
As for `CC[C@@H](C)[C@H](NC(=O)N[C@@H](CCCCNC(=O)OCc1ccccc1)C(=O)NO)C(=O)NO`, the 50% inhibitory concentration (IC50) was greater than 50 µM.

Take `O=C(N[C@@H](CCCCNC(=O)OCc1ccccc1)C(=O)NO)N[C@@H](Cc1ccccc1)C(=O)NO`: the IC50 stood at 14.5 µM.

Turning to `CSCC[C@H](NC(=O)N[C@@H](CCCCNC(=O)OCc1ccccc1)C(=O)NO)C(=O)NO`, the midpoint of inhibition, the IC50, lay at 14.4 µM. The IC50 values of the last two compounds are within 1.5-fold of each other.

Turning to `COC(=O)[C@H](CCCCNC(=O)OCc1ccccc1)NC(=O)N[C@H](C(=O)OC)C(C)C`, the concentration for half-maximal inhibition (IC50) is greater than 50 µM.

With `COC(=O)[C@H](CCCCNC(=O)OCc1ccccc1)NC(=O)N[C@@H](CC(C)C)C(=O)OC`, the IC50 is greater than 50 µM.

The compound `CC[C@@H](C)[C@H](NC(=O)N[C@@H](CCCCNC(=O)OCc1ccccc1)C(=O)OC)C(=O)OC` had an IC50 greater than 50 µM.

For the compound `COC(=O)[C@H](CCCCNC(=O)OCc1ccccc1)NC(=O)N[C@@H](Cc1ccccc1)C(=O)OC`, the IC50 was greater than 50 µM.

In turn, `COC(=O)[C@H](CCCCNC(=O)OCc1ccccc1)NC(=O)N[C@@H](CCSC)C(=O)OC` registered a half-inhibitory concentration (IC50) greater than 50 µM.

As to `O=C(O)CNC(=O)N[C@@H](CCCCNC(=O)OCc1ccccc1)C(=O)O`, the IC50 is greater than 50 µM.

With `C[C@H](NC(=O)N[C@@H](CCCCNC(=O)OCc1ccccc1)C(=O)O)C(=O)O`, the concentration for half-maximal inhibition (IC50) was greater than 50 µM.

The compound `CC(C)[C@H](NC(=O)N[C@@H](CCCCNC(=O)OCc1ccccc1)C(=O)O)C(=O)O` registered a 50% inhibitory concentration (IC50) greater than 50 µM.

On to `CC(C)C[C@H](NC(=O)N[C@@H](CCCCNC(=O)OCc1ccccc1)C(=O)O)C(=O)O`, for which the IC50 is greater than 50 µM.

Regarding `CC[C@@H](C)[C@H](NC(=O)N[C@@H](CCCCNC(=O)OCc1ccccc1)C(=O)O)C(=O)O`, the IC50 was greater than 50 µM.

Regarding `O=C(N[C@@H](CCCCNC(=O)OCc1ccccc1)C(=O)O)N[C@@H](Cc1ccccc1)C(=O)O`, the IC50 was greater than 50 µM.

On to `CSCC[C@H](NC(=O)N[C@@H](CCCCNC(=O)OCc1ccccc1)C(=O)O)C(=O)O`, for which the concentration for half-maximal inhibition (IC50) was greater than 50 µM.

As for `O=C(CNC(=O)N[C@@H](CCCCNC(=O)OCc1ccccc1)C(=O)NO)NO`, the half-maximal inhibitory concentration (IC50) worked out at 20.4 µM. That is a double-digit micromolar value.

Consider `C[C@H](NC(=O)N[C@@H](CCCCNC(=O)OCc1ccccc1)C(=O)NO)C(=O)NO`, for which the IC50 was 19.9 µM. The IC50 values of the last two compounds are within 1.5-fold of each other.

Compound `CC(C)C[C@H](NC(=O)N[C@@H](CCCCNC(=O)OCc1ccccc1)C(=O)NO)C(=O)NO` had an IC50 of 4.51 µM.

For `COC(=O)[C@H](CCCCNC(=O)OCc1ccccc1)NC(=O)NCc1ccccc1`, the IC50 is greater than 50 µM.

`COC(=O)[C@H](CCCCNC(=O)OCc1ccccc1)NC(=O)NCCc1ccccc1` displayed an IC50 greater than 50 µM.

Consider `COC(=O)[C@H](CCCCNC(=O)OCc1ccccc1)NC(=O)NC(C)(C)C`, for which the IC50 was greater than 50 µM.

As to `O=C(NCc1ccccc1)N[C@@H](CCCCNC(=O)OCc1ccccc1)C(=O)NO`, 16.4 µM corresponded to half-maximal inhibition (IC50).

Compound `O=C(NCCc1ccccc1)N[C@@H](CCCCNC(=O)OCc1ccccc1)C(=O)NO` yielded a half-maximal inhibitory concentration (IC50) greater than 50 µM.

For the compound `CC(C)(C)NC(=O)N[C@@H](CCCCNC(=O)OCc1ccccc1)C(=O)NO`, the IC50 is greater than 50 µM.

Turning to `COC(=O)CNC(=O)N[C@@H](CCCCNC(=O)OCc1ccccc1)C(=O)OC`, the IC50 was greater than 50 µM.

Take `COC(=O)[C@H](C)NC(=O)N[C@@H](CCCCNC(=O)OCc1ccccc1)C(=O)OC`: the IC50 is greater than 50 µM.
